# Results: ChEMBL document CHEMBL5724801, “EUbOPEN Chemogenomics Library - Multiplex” (2024)
# Several values for one entry are separate records, joined by “and”; a condition that tells them apart may be missing. Identical values can stand only once.
# Assays:
# HEK-293T = assay: Multiplex assay against HEK293T; type: toxicity, cell-based; conditions: human
# Method in brief: (§1)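 Live cells were stained at seeding with Hoechst33342, BioTracker Green Microtubule Cytoskeleton Dye, MitoTracker Red and Annexin V Alexa Fluor 680. Following compound addition, they were imaged on a CQ1 microscope at 37°C and 5% CO2 and gated by CellPathfinder machine learning into Hoechst high-intensity objects or normal cells, with normal cells split into healthy, pyknosed or fragmented nuclei and pyknosed cells into mitotic or apoptotic. Tubulin, mitochondrial-mass and membrane-permeability phenotypes are per cents of healthy-nucleus cells.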
# U2OS = assay: Multiplex assay against U2OS; type: toxicity, cell-based; conditions: human; method in brief: as §1
# [1] = 24 h, 1 µM, compound concentration 1 uM
# [2] = 24 h, 10 µM, compound concentration 10 uM
# [3] = 48 h, 1 µM, compound concentration 1 uM
# [4] = 48 h, 10 µM, compound concentration 10 uM
# [5] = 12 h, 1 µM, compound concentration 1 uM
# [6] = 12 h, 10 µM, compound concentration 10 uM
structure (smiles),measurement,setting,value
COc1ccc2c(c1OCc1ccccc1)C[C@@H](C(=O)O)N(C(=O)C(c1ccccc1)c1ccccc1)C2 [OLODANRIGAN],Total Cell Count,HEK-293T; [1],614 and 521
same,Population Apoptotic (%),HEK-293T; [2],40% and 43%
same,Population Fragmented Nuclei (%),HEK-293T; [2],7% and 10%
same,Population Healthy Nuclei (%),HEK-293T; [2],78% and 79%
same,Population Hoechst High Intensity Objects (%),HEK-293T; [2],6%
same,Population Membrane Permeable-Phenotype (%),HEK-293T; [2],0%
same,Population Mitochondria Different-Phenotype (%),HEK-293T; [2],34% and 57%
same,Population Mitotic Cells (%),HEK-293T; [2],59% and 56%
same,Population Normal (%),HEK-293T; [2],93%
same,Population Pyknosed Nuclei (%),HEK-293T; [2],13% and 9%
same,Population Tubulin-Different-Phenotype (%),HEK-293T; [2],32% and 28%
same,Total Cell Count,HEK-293T; [2],456 and 414
same,Population Apoptotic (%),HEK-293T; [3],26% and 22%
same,Population Fragmented Nuclei (%),HEK-293T; [3],13% and 15%
same,Population Healthy Nuclei (%),HEK-293T; [3],80% and 79%
same,Population Hoechst High Intensity Objects (%),HEK-293T; [3],2%
same,Population Membrane Permeable-Phenotype (%),HEK-293T; [3],0%
same,Population Mitochondria Different-Phenotype (%),HEK-293T; [3],15% and 18%
same,Population Mitotic Cells (%),HEK-293T; [3],73% and 77%
same,Population Normal (%),HEK-293T; [3],97%
same,Population Pyknosed Nuclei (%),HEK-293T; [3],5%
same,Population Tubulin-Different-Phenotype (%),HEK-293T; [3],11% and 10%
same,Total Cell Count,HEK-293T; [3],1083 and 818
same,Population Apoptotic (%),HEK-293T; [4],32% and 39%
same,Population Fragmented Nuclei (%),HEK-293T; [4],12%
same,Population Healthy Nuclei (%),HEK-293T; [4],78% and 80%
same,Population Hoechst High Intensity Objects (%),HEK-293T; [4],5% and 6%
same,Population Membrane Permeable-Phenotype (%),HEK-293T; [4],0%
same,Population Mitochondria Different-Phenotype (%),HEK-293T; [4],22% and 32%
same,Population Mitotic Cells (%),HEK-293T; [4],67% and 60%
same,Population Normal (%),HEK-293T; [4],94% and 93%
same,Population Pyknosed Nuclei (%),HEK-293T; [4],8% and 7%
same,Population Tubulin-Different-Phenotype (%),HEK-293T; [4],15% and 18%
same,Total Cell Count,HEK-293T; [4],659 and 534
same,Population Apoptotic (%),U2OS; [5],82% and 66%
same,Population Fragmented Nuclei (%),U2OS; [5],31% and 18%
same,Population Healthy Nuclei (%),U2OS; [5],59% and 75%
same,Population Hoechst High Intensity Objects (%),U2OS; [5],2% and 3%
same,Population Membrane Permeable-Phenotype (%),U2OS; [5],4% and 6%
same,Population Mitochondria Different-Phenotype (%),U2OS; [5],0% and 4%
same,Population Mitotic Cells (%),U2OS; [5],17% and 33%
same,Population Normal (%),U2OS; [5],97% and 96%
same,Population Pyknosed Nuclei (%),U2OS; [5],8% and 5%
same,Population Tubulin-Different-Phenotype (%),U2OS; [5],1% and 2%
same,Total Cell Count,U2OS; [5],286 and 112
same,Population Apoptotic (%),U2OS; [6],78% and 81%
same,Population Fragmented Nuclei (%),U2OS; [6],30% and 26%
same,Population Healthy Nuclei (%),U2OS; [6],64% and 63%
same,Population Hoechst High Intensity Objects (%),U2OS; [6],1% and 0%
same,Population Membrane Permeable-Phenotype (%),U2OS; [6],6% and 2%
same,Population Mitochondria Different-Phenotype (%),U2OS; [6],1%
same,Population Mitotic Cells (%),U2OS; [6],21% and 18%
same,Population Normal (%),U2OS; [6],98% and 99%
same,Population Pyknosed Nuclei (%),U2OS; [6],5% and 10%
same,Population Tubulin-Different-Phenotype (%),U2OS; [6],2%
same,Total Cell Count,U2OS; [6],273 and 110
same,Population Apoptotic (%),U2OS; [1],87% and 55%
same,Population Fragmented Nuclei (%),U2OS; [1],25% and 18%
same,Population Healthy Nuclei (%),U2OS; [1],64% and 74%
same,Population Hoechst High Intensity Objects (%),U2OS; [1],0% and 2%
same,Population Membrane Permeable-Phenotype (%),U2OS; [1],2% and 9%
same,Population Mitochondria Different-Phenotype (%),U2OS; [1],0% and 6%
same,Population Normal (%),U2OS; [1],99% and 97%
same,Population Pyknosed Nuclei (%),U2OS; [1],10% and 6%
same,Population Tubulin-Different-Phenotype (%),U2OS; [1],2% and 5%
same,Total Cell Count,U2OS; [1],311 and 143
same,Population Apoptotic (%),U2OS; [2],83% and 50%
same,Population Fragmented Nuclei (%),U2OS; [2],27% and 22%
same,Population Healthy Nuclei (%),U2OS; [2],66% and 72%
same,Population Hoechst High Intensity Objects (%),U2OS; [2],1% and 0%
same,Population Membrane Permeable-Phenotype (%),U2OS; [2],4%
same,Population Mitochondria Different-Phenotype (%),U2OS; [2],0% and 1%
same,Population Normal (%),U2OS; [2],98% and 100%
same,Population Pyknosed Nuclei (%),U2OS; [2],5% and 4%
same,Population Tubulin-Different-Phenotype (%),U2OS; [2],1% and 2%
same,Total Cell Count,U2OS; [2],318 and 123
same,Population Apoptotic (%),U2OS; [3],91% and 78%
same,Population Fragmented Nuclei (%),U2OS; [3],22% and 14%
same,Population Healthy Nuclei (%),U2OS; [3],70% and 77%
same,Population Hoechst High Intensity Objects (%),U2OS; [3],3% and 4%
same,Population Membrane Permeable-Phenotype (%),U2OS; [3],4% and 3%
same,Population Mitochondria Different-Phenotype (%),U2OS; [3],1% and 3%
same,Population Mitotic Cells (%),U2OS; [3],8% and 21%
same,Population Normal (%),U2OS; [3],96% and 95%
same,Population Pyknosed Nuclei (%),U2OS; [3],7%
same,Population Tubulin-Different-Phenotype (%),U2OS; [3],2%
same,Total Cell Count,U2OS; [3],483 and 184
same,Population Apoptotic (%),U2OS; [4],88% and 85%
same,Population Fragmented Nuclei (%),U2OS; [4],20% and 18%
same,Population Healthy Nuclei (%),U2OS; [4],71% and 77%
same,Population Hoechst High Intensity Objects (%),U2OS; [4],1%
same,Population Membrane Permeable-Phenotype (%),U2OS; [4],5% and 7%
same,Population Mitochondria Different-Phenotype (%),U2OS; [4],1% and 6%
same,Population Mitotic Cells (%),U2OS; [4],11% and 14%
same,Population Normal (%),U2OS; [4],98%
same,Population Pyknosed Nuclei (%),U2OS; [4],8% and 4%
same,Population Tubulin-Different-Phenotype (%),U2OS; [4],3% and 5%
same,Total Cell Count,U2OS; [4],451 and 163
